Results as given in ChEMBL document CHEMBL5543089, “Discovery of a novel, highly potent EZH2 PROTAC degrader for targeting non-canonical oncogenic functions of EZH2” (Eur J Med Chem, 2024).
Activity calls are given as the source filed them. The calls are words filed in the database; no cut-off is given here.

Columns and labels:
[1] = target: T1, von Hippel-Lindau disease tumor suppressor/Histone-lysine N-methyltransferase EZH2 (Homo sapiens, UniProt Q15910+P40337); assay: PROTAC activity at VHL/EZH2 degradation in MLLr AML cell line human EOL1 cells assessed as protein degradation at 0.5 uM measured after 24 hrs in presence of 5 uM EPZ-6438 by Western blot analysis; type: cell-based
Outline: (§1)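 EOL-1 cells were pre-treated for 2 h with MLN4924 (0.05 μM), EPZ-6438 (5 μM) or VHL-1 (5 μM), then given 0.5 μM degrader for 24 h. EZH2 was assessed by Western blot against β-actin. Blots are representative of two biological experiments.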
Target sequence in this assay (P40337 whole entry, looked up): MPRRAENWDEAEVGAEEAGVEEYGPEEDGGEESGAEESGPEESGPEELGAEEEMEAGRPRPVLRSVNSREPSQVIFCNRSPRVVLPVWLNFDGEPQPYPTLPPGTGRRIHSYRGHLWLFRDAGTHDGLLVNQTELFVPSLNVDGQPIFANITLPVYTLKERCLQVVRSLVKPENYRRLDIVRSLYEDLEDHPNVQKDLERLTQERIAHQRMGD
Target sequence in this assay (Q15910 whole entry, looked up): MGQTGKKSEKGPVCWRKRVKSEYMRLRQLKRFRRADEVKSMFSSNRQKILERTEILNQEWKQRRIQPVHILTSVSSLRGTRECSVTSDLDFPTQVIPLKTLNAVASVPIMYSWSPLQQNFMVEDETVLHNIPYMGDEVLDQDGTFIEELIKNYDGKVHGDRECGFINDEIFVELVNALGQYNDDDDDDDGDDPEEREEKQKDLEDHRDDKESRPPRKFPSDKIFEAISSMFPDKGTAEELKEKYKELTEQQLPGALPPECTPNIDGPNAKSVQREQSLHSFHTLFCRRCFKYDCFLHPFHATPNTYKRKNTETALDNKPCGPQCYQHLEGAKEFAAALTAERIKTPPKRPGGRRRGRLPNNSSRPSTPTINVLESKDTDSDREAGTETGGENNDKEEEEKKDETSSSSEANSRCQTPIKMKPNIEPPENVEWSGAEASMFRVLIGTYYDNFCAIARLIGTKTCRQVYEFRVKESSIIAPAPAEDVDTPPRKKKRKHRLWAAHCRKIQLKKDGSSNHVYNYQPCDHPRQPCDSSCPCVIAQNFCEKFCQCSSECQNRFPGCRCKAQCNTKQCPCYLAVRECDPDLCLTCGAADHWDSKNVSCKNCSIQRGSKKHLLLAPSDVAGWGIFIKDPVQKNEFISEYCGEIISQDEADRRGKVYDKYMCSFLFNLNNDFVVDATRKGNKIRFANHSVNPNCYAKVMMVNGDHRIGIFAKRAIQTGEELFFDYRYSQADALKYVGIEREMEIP

[2] = target: Protein arginine N-methyltransferase 3 (Homo sapiens) (UniProt O60678); assay: Inhibition of human PRMT3 assessed as methyltransferase activity using Histone H3 as substrate at 10 uM by radioisotope based MT HotSpot assay relative to control
Outline: (§2)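 Radioisotope-based methyltransferase assay (MT HotSpot) run by a contract lab. Compound was tested at 10 μM against a panel of 20 methyltransferases, in duplicate. Values are means ± SD of two replicates.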

EOL1 = assay: Anti-proliferative activity against human EOL1 cells assessed as cell viability measured after 5 days incubation by CCK-8 assay; type: functional, cell-based; conditions: EOL1, 120 h
Outline: (§3)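 Cells plated at 3,000–10,000 per well and exposed to serial dilutions for 5 days at 37 °C. CCK-8 (1x) was added for 2–4 h, with absorbance read at 450 nm against a 690 nm reference. IC50 was taken from curve fits. Leukemia lines were grown in RPMI-1640, K562 in IMDM and MDA-MB-468 in DMEM, all with 10 % FBS. Values are means ± SD of two biological experiments (three for BT549 and MDA-MB-468).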

[3] = target: Histone-lysine N-methyltransferase NSD2 (Homo sapiens) (UniProt O96028); assay: Inhibition of human NSD2 assessed as methyltransferase activity using Nucleosomes as substrate at 10 uM by radioisotope based MT HotSpot assay relative to control; outline: as §2
[4] = target: T1, von Hippel-Lindau disease tumor suppressor/Histone-lysine N-methyltransferase EZH2; assay: PROTAC activity at VHL/EZH2 degradation in human RS4-11 cells assessed as protein degradation at 0.3 uM measured after 24 hrs by Western blot analysis; type: cell-based
Outline: (§4)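 Cells were seeded at 0.5–2 million per well and treated for 24 h, or for the stated times at 300 nM in the time course. Lysis was in RIPA with protease inhibitors; ~10 μg protein was run on SDS-PAGE and blotted to PVDF. Detection used fluorescent immunoblotting for EZH2, EED and SUZ12, with β-actin as loading control. Blots are representative of two biological experiments.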
Target sequence in this assay (P40337 whole entry, looked up): as the sequence (P40337 whole entry, looked up) above
Target sequence in this assay (Q15910 whole entry, looked up): as the sequence (Q15910 whole entry, looked up) above

[5] = target: T1, von Hippel-Lindau disease tumor suppressor/Histone-lysine N-methyltransferase EZH2; assay: PROTAC activity at VHL/EZH2 degradation in human BT-549 cells assessed as protein degradation at 0.1 to 3 uM measured after 48 hrs by Western blot analysis; type: cell-based; conditions: dose 0.1-3 µM
Outline: (§5)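 BT549 (RPMI-1640) and MDA-MB-468 (DMEM) cells were treated for 48 h. RIPA lysates (~10 μg) were immunoblotted for EZH2 with β-actin as loading control. Blots are representative of three biological experiments.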
Target sequence in this assay (P40337 whole entry, looked up): as the sequence (P40337 whole entry, looked up) above
Target sequence in this assay (Q15910 whole entry, looked up): as the sequence (Q15910 whole entry, looked up) above

[6] = target: T1, von Hippel-Lindau disease tumor suppressor/Histone-lysine N-methyltransferase EZH2; assay: PROTAC activity at VHL/EZH2 degradation in MLLr AML cell line human EOL1 cells assessed as protein degradation at 0.5 uM measured after 24 hrs in presence of 5 uM VHL-1 by Western blot analysis; type: cell-based; outline: as §1
Target sequence in this assay (P40337 whole entry, looked up): as the sequence (P40337 whole entry, looked up) above
Target sequence in this assay (Q15910 whole entry, looked up): as the sequence (Q15910 whole entry, looked up) above

[7] = target: T1, von Hippel-Lindau disease tumor suppressor/Histone-lysine N-methyltransferase EZH2; assay: PROTAC activity at VHL/EZH2 degradation in human MDA-MB-468 cells assessed as protein degradation at 0.1 to 3 uM measured after 48 hrs by Western blot analysis; type: cell-based; conditions: dose 0.1-3 µM; outline: as §5
Target sequence in this assay (P40337 whole entry, looked up): as the sequence (P40337 whole entry, looked up) above
Target sequence in this assay (Q15910 whole entry, looked up): as the sequence (Q15910 whole entry, looked up) above

[8] = Plasma concentration in mouse at 50 mg/kg, ip measured after 9 hrs; conditions: in vivo
[9] = target: PRMT5/MEP50 complex (Homo sapiens) (UniProt O14744+Q9BQA1); assay: Inhibition of human PRMT5/MEP50 assessed as methyltransferase activity using Histone H2A as substrate at 10 uM by radioisotope based MT HotSpot assay relative to control; type: protein-complex assay; outline: as §2
MV4-11 = assay: Anti-proliferative activity against human MV4-11 cells assessed as cell viability measured after 5 days incubation by CCK-8 assay; type: functional, cell-based; conditions: MV4-11, 120 h; outline: as §3
BT-549 = assay: Anti-proliferative activity against human BT-549 cells assessed as cell growth inhibition measured after 5 days incubation by CCK-8 assay; type: functional, cell-based; conditions: BT-549, 120 h; outline: as §3
[10] = target: Histone-lysine N-methyltransferase SMYD3 (Homo sapiens) (UniProt Q9H7B4); assay: Inhibition of human SMYD3 assessed as methyltransferase activity using MEKK2 as substrate at 10 uM by radioisotope based MT HotSpot assay relative to control; outline: as §2
[11] = target: Protein arginine N-methyltransferase 6 (Homo sapiens) (UniProt Q96LA8); assay: Inhibition of human PRMT6 assessed as methyltransferase activity using GST-GAR as substrate at 10 uM by radioisotope based MT HotSpot assay relative to control; outline: as §2
[12] = target: T1, von Hippel-Lindau disease tumor suppressor/Histone-lysine N-methyltransferase EZH2; assay: PROTAC activity at VHL/EZH2 degradation in MLLr AML cell line human EOL1 cells assessed as protein degradation at 0.3 uM measured after 24 hrs by Western blot analysis; type: cell-based; outline: as §4
Target sequence in this assay (P40337 whole entry, looked up): as the sequence (P40337 whole entry, looked up) above
Target sequence in this assay (Q15910 whole entry, looked up): as the sequence (Q15910 whole entry, looked up) above

[13] = target: Histone-lysine N-methyltransferase SETD2 (Homo sapiens) (UniProt Q9BYW2); assay: Inhibition of human SETD2 assessed as methyltransferase activity using Oligo Nucleosomes as substrate at 10 uM by radioisotope based MT HotSpot assay relative to control; outline: as §2
[14] = target: T1, von Hippel-Lindau disease tumor suppressor/Histone-lysine N-methyltransferase EZH2; assay: PROTAC activity at VHL/EZH2 degradation in hMLLr AML cell line EOL1 cells assessed as protein degradation measured after 24 hrs by Western blot analysis; type: cell-based; outline: as §4
[15] = target: T1, von Hippel-Lindau disease tumor suppressor/Histone-lysine N-methyltransferase EZH2; assay: PROTAC activity at VHL/EZH2 degradation in hMLLr AML cell line EOL1 cells assessed as protein degradation at 0.1 uM measured after 24 hrs by Western blot analysis; type: cell-based; outline: as §4
[16] = target: T1, von Hippel-Lindau disease tumor suppressor/Histone-lysine N-methyltransferase EZH2; assay: PROTAC activity at VHL/EZH2 degradation in MLLr AML cell line human EOL1 cells assessed as protein degradation at 0.5 uM measured after 24 hrs in presence of 0.05 uM MLN4924 by Western blot analysis; type: cell-based; outline: as §1
[17] = target: Histone-lysine N-methyltransferase SUV39H1 (Homo sapiens) (UniProt O43463); assay: Inhibition of human SUV39H1 assessed as methyltransferase activity using Histone H3 as substrate at 10 uM by radioisotope based MT HotSpot assay relative to control; outline: as §2
[18] = target: T1, von Hippel-Lindau disease tumor suppressor/Histone-lysine N-methyltransferase EZH2; assay: PROTAC activity at VHL/EZH2 degradation in MLLr AML cell line human EOL1 cells assessed as protein degradation at 0.5 uM measured after 24 hrs by Western blot analysis; type: cell-based; outline: as §4
[19] = target: Histone-lysine N-methyltransferase EHMT2 (Homo sapiens) (UniProt Q96KQ7); assay: Inhibition of human G9a assessed as methyltransferase activity using Histone H3 as substrate at 10 uM by radioisotope based MT HotSpot assay relative to control; outline: as §2
MDA-MB-468 = assay: Anti-proliferative activity against human MDA-MB-468 cells assessed as cell growth inhibition measured after 5 days incubation by CCK-8 assay; type: functional, cell-based; conditions: MDA-MB-468, 120 h; outline: as §3
[20] = target: T1, von Hippel-Lindau disease tumor suppressor/Histone-lysine N-methyltransferase EZH2; assay: PROTAC activity at VHL/EZH2 degradation in MLLr AML cell line human EOL1 cells assessed as protein degradation at 0.1 uM measured after 24 hrs by Western blot analysis; type: cell-based; outline: as §4

Sequence of Histone-lysine N-methyltransferase SETD2 (Homo sapiens) (Q9BYW2 whole entry): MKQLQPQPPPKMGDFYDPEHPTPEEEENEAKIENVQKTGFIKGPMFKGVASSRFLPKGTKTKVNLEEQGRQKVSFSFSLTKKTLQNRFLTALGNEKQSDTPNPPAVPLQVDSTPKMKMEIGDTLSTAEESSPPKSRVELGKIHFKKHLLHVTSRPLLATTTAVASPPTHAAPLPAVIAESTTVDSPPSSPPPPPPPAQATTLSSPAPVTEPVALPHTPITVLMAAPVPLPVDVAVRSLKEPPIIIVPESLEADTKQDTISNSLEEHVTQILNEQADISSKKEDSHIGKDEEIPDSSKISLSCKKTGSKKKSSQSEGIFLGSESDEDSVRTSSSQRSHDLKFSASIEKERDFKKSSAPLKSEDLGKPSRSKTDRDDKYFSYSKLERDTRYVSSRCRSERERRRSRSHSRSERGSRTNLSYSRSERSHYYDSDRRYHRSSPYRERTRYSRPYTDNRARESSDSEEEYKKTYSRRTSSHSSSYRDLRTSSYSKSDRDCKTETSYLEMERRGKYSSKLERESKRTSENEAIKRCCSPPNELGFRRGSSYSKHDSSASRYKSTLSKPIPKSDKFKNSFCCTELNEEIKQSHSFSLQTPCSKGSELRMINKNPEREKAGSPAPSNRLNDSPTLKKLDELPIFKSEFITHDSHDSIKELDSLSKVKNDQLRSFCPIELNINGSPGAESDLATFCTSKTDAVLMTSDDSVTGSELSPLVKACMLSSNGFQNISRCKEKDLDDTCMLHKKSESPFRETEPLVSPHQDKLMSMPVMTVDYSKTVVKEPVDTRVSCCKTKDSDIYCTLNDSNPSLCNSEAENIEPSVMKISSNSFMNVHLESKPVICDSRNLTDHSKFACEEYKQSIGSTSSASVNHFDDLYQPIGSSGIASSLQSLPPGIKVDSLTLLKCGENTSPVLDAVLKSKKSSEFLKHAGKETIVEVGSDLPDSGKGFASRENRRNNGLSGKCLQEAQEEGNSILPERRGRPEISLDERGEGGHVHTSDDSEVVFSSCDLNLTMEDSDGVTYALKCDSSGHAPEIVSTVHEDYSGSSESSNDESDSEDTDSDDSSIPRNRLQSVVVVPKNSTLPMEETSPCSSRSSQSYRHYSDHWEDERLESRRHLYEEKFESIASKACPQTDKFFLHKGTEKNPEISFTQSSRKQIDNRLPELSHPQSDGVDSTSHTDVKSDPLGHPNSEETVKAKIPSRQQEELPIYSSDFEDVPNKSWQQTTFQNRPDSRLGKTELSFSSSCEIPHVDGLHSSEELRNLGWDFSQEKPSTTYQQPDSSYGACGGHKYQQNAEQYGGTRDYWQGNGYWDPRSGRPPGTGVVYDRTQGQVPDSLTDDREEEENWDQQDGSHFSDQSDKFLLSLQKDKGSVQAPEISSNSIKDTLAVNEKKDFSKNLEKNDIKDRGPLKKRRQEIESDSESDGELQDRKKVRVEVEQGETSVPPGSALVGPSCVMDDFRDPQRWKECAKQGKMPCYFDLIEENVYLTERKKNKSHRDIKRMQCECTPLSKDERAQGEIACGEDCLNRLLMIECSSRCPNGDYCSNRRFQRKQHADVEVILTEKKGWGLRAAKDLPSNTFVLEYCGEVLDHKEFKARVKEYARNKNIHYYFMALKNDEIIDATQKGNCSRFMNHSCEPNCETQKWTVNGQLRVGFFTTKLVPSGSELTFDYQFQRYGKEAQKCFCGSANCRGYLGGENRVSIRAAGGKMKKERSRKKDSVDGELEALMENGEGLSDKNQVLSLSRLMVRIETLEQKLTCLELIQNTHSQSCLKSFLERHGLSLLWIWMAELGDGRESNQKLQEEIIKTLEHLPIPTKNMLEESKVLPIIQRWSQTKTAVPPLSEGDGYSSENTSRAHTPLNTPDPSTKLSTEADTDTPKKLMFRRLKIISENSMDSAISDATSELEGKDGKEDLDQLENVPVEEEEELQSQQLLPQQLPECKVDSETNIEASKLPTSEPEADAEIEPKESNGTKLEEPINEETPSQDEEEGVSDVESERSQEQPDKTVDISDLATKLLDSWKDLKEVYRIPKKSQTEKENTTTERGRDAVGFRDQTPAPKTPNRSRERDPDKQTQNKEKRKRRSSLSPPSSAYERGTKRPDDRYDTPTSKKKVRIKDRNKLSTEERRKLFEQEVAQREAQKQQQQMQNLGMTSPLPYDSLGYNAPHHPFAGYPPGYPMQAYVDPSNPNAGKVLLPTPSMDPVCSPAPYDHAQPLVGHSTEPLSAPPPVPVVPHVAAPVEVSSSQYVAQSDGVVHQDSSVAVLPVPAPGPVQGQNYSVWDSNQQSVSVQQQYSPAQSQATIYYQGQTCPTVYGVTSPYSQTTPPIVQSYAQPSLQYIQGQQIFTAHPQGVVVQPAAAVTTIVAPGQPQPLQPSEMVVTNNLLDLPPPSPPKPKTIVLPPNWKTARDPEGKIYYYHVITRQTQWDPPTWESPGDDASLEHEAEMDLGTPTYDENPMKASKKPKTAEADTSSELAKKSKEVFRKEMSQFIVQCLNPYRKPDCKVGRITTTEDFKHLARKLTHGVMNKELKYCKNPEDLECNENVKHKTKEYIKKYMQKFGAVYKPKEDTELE
Sequence of Histone-lysine N-methyltransferase SMYD3 (Homo sapiens) (Q9H7B4 whole entry): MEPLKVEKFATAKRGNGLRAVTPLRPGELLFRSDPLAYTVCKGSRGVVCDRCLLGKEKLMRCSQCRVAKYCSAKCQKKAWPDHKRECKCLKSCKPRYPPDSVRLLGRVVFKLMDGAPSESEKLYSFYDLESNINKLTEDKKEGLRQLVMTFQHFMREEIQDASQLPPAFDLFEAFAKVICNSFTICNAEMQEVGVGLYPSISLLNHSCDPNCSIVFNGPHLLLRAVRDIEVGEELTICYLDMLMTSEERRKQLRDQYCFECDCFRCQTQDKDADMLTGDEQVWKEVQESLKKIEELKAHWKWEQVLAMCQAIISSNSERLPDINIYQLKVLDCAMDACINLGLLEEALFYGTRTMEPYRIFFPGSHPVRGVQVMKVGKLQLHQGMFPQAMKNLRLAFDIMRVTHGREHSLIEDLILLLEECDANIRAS
Sequence of Histone-lysine N-methyltransferase SUV39H1 (Homo sapiens) (O43463 whole entry): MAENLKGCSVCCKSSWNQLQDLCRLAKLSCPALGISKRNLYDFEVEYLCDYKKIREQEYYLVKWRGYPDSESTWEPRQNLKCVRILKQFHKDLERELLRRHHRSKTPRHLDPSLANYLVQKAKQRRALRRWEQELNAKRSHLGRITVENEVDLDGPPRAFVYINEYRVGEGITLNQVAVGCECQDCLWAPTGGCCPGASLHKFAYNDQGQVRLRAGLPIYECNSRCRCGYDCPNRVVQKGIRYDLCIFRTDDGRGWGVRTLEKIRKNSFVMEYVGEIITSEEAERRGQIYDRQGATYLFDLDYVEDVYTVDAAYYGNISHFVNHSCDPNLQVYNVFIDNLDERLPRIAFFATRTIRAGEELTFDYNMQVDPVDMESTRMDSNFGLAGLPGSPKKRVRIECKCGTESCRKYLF

## CCN(c1cc(-c2ccc(CN3CCN(CCC(=O)NCCCCCCCCCCC(=O)N[C@H](C(=O)N4C[C@H](O)C[C@H]4C(=O)NCc4ccc(-c5scnc5C)cc4)C(C)(C)C)CC3)cc2)cc(C(=O)NCc2c(C)cc(C)[nH]c2=O)c1C)C1CCOCC1
[1]
  Activity: inactive
[2]
  inhibition: < 50%
EOL1
  IC50: 0.11 µM
[3]
  inhibition: < 50%
[4]
  Activity: Active
[5]
  Activity: Active
[6]
  Activity: inactive
[7]
  Activity: Active
[8]
  plasma concentration: Stable
[9]
  inhibition: < 50%
MV4-11
  IC50: 0.17 µM
BT-549
  IC50: 1.45 µM
[10]
  inhibition: < 50%
[11]
  inhibition: < 50%
[12]
  Activity: 100%
[13]
  inhibition: < 50%
[14]
  DC50: 0.0344 µM
[15]
  Activity: 100%
[16]
  Activity: inactive
[17]
  inhibition: < 50%
[18]
  Activity: Active
[19]
  inhibition: < 50%
MDA-MB-468
  IC50: 0.45 µM
[20]
  Activity: 100%
